Residue numbers refer to the chain shown, from its start. Like-named read-outs stand apart in the source and are kept apart here.
Columns and labels:
[1] = test system: HeLa cells overexpressing ORP4L; assay: Overexpression-viability assay, ORP4L-Myc-His; format: cell-based, human; settings: 48 h, versus lacZ
OSBP = biological target: T1, OSBP (Homo sapiens, UniProt P22059); assay: OSBP localization by immunofluorescence microscopy, HCT-116; format: cell-based; settings: HCT-116 cells, 4 h; 5 μM schweinfurthin A, 10 nM OSW-1, 20 nM cephalostatin 1
T1 sequence (P22059 1-807): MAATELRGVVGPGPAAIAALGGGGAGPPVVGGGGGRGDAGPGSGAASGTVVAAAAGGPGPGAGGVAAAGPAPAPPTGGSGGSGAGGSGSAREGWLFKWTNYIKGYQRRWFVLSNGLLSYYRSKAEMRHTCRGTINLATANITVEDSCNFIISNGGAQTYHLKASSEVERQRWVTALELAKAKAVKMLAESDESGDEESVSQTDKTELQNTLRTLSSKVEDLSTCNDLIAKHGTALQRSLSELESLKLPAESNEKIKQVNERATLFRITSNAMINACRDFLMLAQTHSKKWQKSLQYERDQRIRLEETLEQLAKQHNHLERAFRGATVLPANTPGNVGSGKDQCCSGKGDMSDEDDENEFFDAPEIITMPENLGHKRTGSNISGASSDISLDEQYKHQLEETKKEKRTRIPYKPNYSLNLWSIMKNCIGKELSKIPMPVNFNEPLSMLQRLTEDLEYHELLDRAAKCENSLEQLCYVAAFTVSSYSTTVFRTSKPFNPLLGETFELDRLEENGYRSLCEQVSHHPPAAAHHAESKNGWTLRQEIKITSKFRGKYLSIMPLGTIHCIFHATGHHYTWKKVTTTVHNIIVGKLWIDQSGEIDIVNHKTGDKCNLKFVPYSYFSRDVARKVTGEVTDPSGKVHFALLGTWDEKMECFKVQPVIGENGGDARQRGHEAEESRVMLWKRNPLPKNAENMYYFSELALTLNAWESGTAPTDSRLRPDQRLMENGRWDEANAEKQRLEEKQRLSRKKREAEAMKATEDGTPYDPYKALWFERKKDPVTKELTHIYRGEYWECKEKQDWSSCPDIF
Outline: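 Cells on coverslips were grown 72 h, then given test compound or vehicle (4 h for HCT-116). They were fixed 10 min in 3.7% formaldehyde/PBS and permeabilised 5 min in 0.5% Triton X-100. Blocking used Image-iT FX, then 1% BSA/PBS. Rabbit anti-OSBP (N-terminus) and mouse anti-p230 were applied overnight at 4 °C, then Alexa Fluor secondaries for 60 min with Hoechst 33258. Imaging was by confocal microscopy.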

HCT-116 cells = assay: Suppression of antiproliferative activity by 25-OHC coadministration; format: cell-based, human
Outline: (§1)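 HCT-116 p21+/+ and p21−/− cells were seeded in 96-well plates and rested 24 h. A time-zero plate was read with CellTiter-Blue (resazurin) after 90 min at 37 °C, fluorescence 544 nm ex / 590 nm em. Serially diluted test compound was added as 4× solution. Viability was re-read at 48 h and GI50 derived. For coadministration, 10 μM 25-OHC was added with test compound at 250 nM or 10 nM.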

HCT-116 p21^−/− cells = assay: Cell viability assay, HCT-116 p21-/-; format: cell-based, human; settings: GI50 after 48 h
Outline: as §1

OSBP^V582M = biological target: T2, OSBP^V582M (Homo sapiens, UniProt P22059, V582M); assay: [3H]25-OHC binding assay, OSBP V582M mutant
T2 sequence (P22059 1-807 V582M): T1 sequence (P22059 1-807) with V582M

SMILES | Desensitization factor by ORP4L overexpression (relative GI30) [1] | OSBP localization (OSBP) | Growth inhibition when administered alone (HCT-116 cells; 10 nM, HCT-116 cells, 48 h) | Effect of 10 μM 25-OHC coadministration on growth inhibition (HCT-116 cells; HCT-116 cells, 250 nM cephalostatin 1 or 10 nM OSW-1) | p21^−/− selectivity of growth inhibition (HCT-116 p21^−/− versus wild-type) (HCT-116 p21^−/− cells) | Ki (OSBP^V582M; read-out: Ki, OSBP^V582M, competition with [3H]25-OHC, mean ± s.d.) | Effect of 25-OHC coadministration on antiproliferative activity (HCT-116 cells; HCT-116 and HeLa cell lines) | Ki (OSBP^V582M)
COc1ccc(C(=O)O[C@H]2[C@H](O[C@@H]3[C@@H](OC(C)=O)[C@H](O[C@H]4C[C@H]5[C@@H]6CC=C7C[C@@H](O)CC[C@]7(C)[C@H]6CC[C@]5(C)[C@@]4(O)[C@H](C)C(=O)CCC(C)C)OC[C@@H]3O)OC[C@@H](O)[C@@H]2O)cc1 [OSW-1] | 2–5 | localize to a perinuclear position that did not localize with p230 | > 75% | nearly complete desensitization | selectively growth-inhibitory | 46 nM | – | –
CC(C)=CCC/C(C)=C/Cc1c(O)cc(/C=C/c2cc(O)c3c(c2)C[C@@H]2C(C)(C)[C@H](O)[C@H](O)C[C@@]2(C)O3)cc1O [schweinfurthin A] | 2–5 | accumulate at perinuclear positions with a large degree of co-localization with the trans-Golgi marker p230 | – | – | selectively growth-inhibitory | – | desensitized cells to schweinfurthin A, although to a lesser degree | 37 nM

— paper PMC3158287 (Nature chemical biology, 2011)
